Source: the RNAGym collection of RNA variant scans (doi:10.1126/science.aae0568)
This sample holds only a part of the variants without activity.

B1: tRNA (parent)
chain: GUUCCGUUGGCGUAAUGGUAACGCGUCUCCCUCCUAAGGAGAAGACUGCGGGUUCGAGUCCCGUACGGAACG

Variants of: B1
Experiment: yeast fitness relative to wild type (ratio to wild type); higher = fitter; tRNA-Arg(CCU), competitive growth, 37 C, YPD
In short: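 Variants of the tRNA-Arg(CCU) gene, chemically synthesised with a 3% per-site mutation rate at 69 sites, were placed at the native genomic locus in Saccharomyces cerevisiae. The pooled strains were competed in YPD at 37°C for 24 hours in six parallel replicates. Gene amplicons from the start population and from each end population were read by 100-nucleotide paired-end sequencing. Darwinian fitness relative to wild type came from changes in genotype frequencies; genotypes needed ≥ 100 starting reads, and estimates < 0.5 were set to 0.5.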

Variant	yeast fitness
U2A A14C A37C	≤ 0.5
U2A A14C C34A C49U C55U A69C	≤ 0.5
U2A A14U A21G C46G A57U A69C	≤ 0.5
U2A A15C A57U C61U	0.504
U2A A15C G58C U64C	0.53
U2A A15G A45U G48A C66G	≤ 0.5
U2A A15U C22A A45G C46A U53C	0.589
U2A A20C C33G C46U	≤ 0.5
U2A A20C C33G C46U A70G	≤ 0.5
U2A A20G G67A	0.584
U2A A20U A45C	0.728
U2A A20U C34U G51A	≤ 0.5
U2A A21C C22A C29U C49G	≤ 0.5
U2A A21C C29U	≤ 0.5
U2A A21C C29U A57C	0.583
U2A A21C C29U G56C	≤ 0.5
U2A A21C G39A G52C C62U	≤ 0.5
U2A A21G	1.04
U2A A21G C33U G51C	≤ 0.5
U2A A36G A45C G68C	≤ 0.5
U2A A36G C49A C61U	≤ 0.5
U2A A37C G41C C66A	≤ 0.5
U2A A37U A70C	0.688
U2A A40U	0.796

Variant	yeast fitness
U2A A40U A70U	0.696
U2A A43C	0.893
U2A A45C G58A C61U	≤ 0.5
U2A A57G	0.897
U2A A57U A65U	≤ 0.5
U2A C4A	0.914
U2A C4A C5G A36G	0.524
U2A C4A C5G A36G G67A	≤ 0.5
U2A C4A C5G A65G	≤ 0.5
U2A C4A G12A C33U G39A U64A A70C	≤ 0.5
U2A C4G G41A C55A	≤ 0.5
U2A C4U A57U	≤ 0.5
U2A C4U G10C	0.522
U2A C4U U8G C22G U47A A70C	≤ 0.5
U2A C5A A40U	0.647
U2A C5A C27U G44A	≤ 0.5
U2A C5A C55U	≤ 0.5
U2A C5A G12A	0.526
U2A C5A G56A	0.526
U2A C5A G56C	0.56
U2A C5A U64G A70C	≤ 0.5
U2A C5G A15G	0.575
U2A C5G A40G A45C	≤ 0.5
U2A C5G G25A C66U	0.532

Variant	yeast fitness
U2A C5U A20U G38A	0.56
U2A C5U A69C	0.687
U2A C5U U8G A20G C34A	≤ 0.5
U2A C11G G51A C60U	≤ 0.5
U2A C11G U19C C60U	≤ 0.5
U2A C11U	0.894
U2A C11U G17A C29G C31G A37C C66A	≤ 0.5
U2A C11U G18C C31U A42G C62U	≤ 0.5
U2A C22A A40C C46G U59A C60U C61G	≤ 0.5
U2A C22U A40C G58C C66U	≤ 0.5
U2A C22U G56A	0.551
U2A C24G	0.643
U2A C24G A70U	≤ 0.5
U2A C24G C31U C33G A42C A43U	0.651
U2A C24G U28C A40U	≤ 0.5
U2A C24U C30U C33G A36C A37C A42C A65U	≤ 0.5
U2A C24U C31G G44A	≤ 0.5
U2A C27A C49G A57U C66U	0.639
U2A C29A A42G U54A C60G G68A	≤ 0.5
U2A C29A A43C	≤ 0.5
U2A C29A A45U G68C	≤ 0.5
U2A C29A A45U U59C	0.575
U2A C29G G58A	≤ 0.5
U2A C29U A37G	≤ 0.5

Variant	yeast fitness
U2A C30A C49U C61G	≤ 0.5
U2A C30A G52A A65U	≤ 0.5
U2A C30A G63C	≤ 0.5
U2A C31A A57G	0.555
U2A C31A U47C A69U	≤ 0.5
U2A C31G C61G	≤ 0.5
U2A C33G	0.714
U2A C33G A36U G44A U59C	0.554
U2A C34A U47G C49G C60G	≤ 0.5
U2A C34G	0.604
U2A C34G C49A G50A	0.517
U2A C34G U64C	≤ 0.5
U2A C49A C61G	0.505
U2A C60G	0.666
U2A C60U C62A	≤ 0.5
U2A C61U A70C	0.585
U2A C62U	0.899
U2A G6A C11G C49U U54C G58C	≤ 0.5
U2A G6A U7C A15C C29G C33U G68U	≤ 0.5
U2A G6C A14C	≤ 0.5
U2A G6C A21G U32C U59G C66U A70C	≤ 0.5
U2A G6C G38A	0.592
U2A G6C G68C	≤ 0.5
U2A G6C U16C C24U C46G C49A C61U	≤ 0.5

Variant	yeast fitness
U2A G9A A37C A42C C61G	≤ 0.5
U2A G9A A37C A42C G68A	≤ 0.5
U2A G9A U13A	0.645
U2A G9A U13A C24A A42G C55U A70C	≤ 0.5
U2A G9C U13A A15G C33A A37U G50C C61U A69U	≤ 0.5
U2A G12A C30A A43U A57G C60A G67A	≤ 0.5
U2A G12A G17A A20G A21C C29A A69U	≤ 0.5
U2A G12C A36C	≤ 0.5
U2A G12U G23A A36U G58C C60U	≤ 0.5
U2A G17C	0.603
U2A G17C A70U	0.572
U2A G17C C22G A40C	≤ 0.5
U2A G17C C24U C33U A36G U54C	≤ 0.5
U2A G23A	0.867
U2A G23A C29G A70U	0.541
U2A G25A G68A	0.64
U2A G44A C66U	0.588
U2A G44C C55A	≤ 0.5
U2A G48C	0.92
U2A G50A	0.858
U2A G50C G56A A57G	≤ 0.5
U2A G50C U59C C60A	0.877
U2A G68C	0.671
U2A U3A C24G G52C	≤ 0.5

Variant	yeast fitness
U2A U3A U16C C24U C62U	0.629
U2A U3A U26A G51A	≤ 0.5
U2A U3G C11A U16C C22G A57C	≤ 0.5
U2A U3G C29G C30G C46G A70G	≤ 0.5
U2A U7A A15U	≤ 0.5
U2A U7G	0.847
U2A U8A C11G C30G G48A	≤ 0.5
U2A U8A C24U	≤ 0.5
U2A U8A G12A C30U	≤ 0.5
U2A U8A U47A A69U	≤ 0.5
U2A U8C G12A A42U	≤ 0.5
U2A U8C U13C A42C	≤ 0.5
U2A U8C U47A G68C	≤ 0.5
U2A U8G C22U U32C C33G G38A	≤ 0.5
U2A U8G C33A G38A	≤ 0.5
U2A U13C A20G A21C C34U A36G	≤ 0.5
U2A U13C G38A	≤ 0.5
U2A U13G A40C G41C A57G G63C A65U	≤ 0.5
U2A U13G C62G	≤ 0.5
U2A U16C C30A A65U	≤ 0.5
U2A U16G	1.03
U2A U16G C49G	0.705
U2A U16G C66U	0.806
U2A U19A G44A	0.544

Variant	yeast fitness
U2A U28C G41C C66A	≤ 0.5
U2A U28G G67A	≤ 0.5
U2A U32A	0.72
U2A U32A A37U A43G	≤ 0.5
U2A U32A U64A A65U	0.581
U2A U32C A36G	0.736
U2A U32C U35C A36G	≤ 0.5
U2A U35C G38C U47G	≤ 0.5
U2A U47G	0.583
U2A U47G C49A C60U A65C	≤ 0.5
U2A U59A	0.917
U2C A14C A43C	≤ 0.5
U2C A14G A36C U47A C61A	≤ 0.5
U2C A14G C29A C33G	0.565
U2C A14G G18A A70C	≤ 0.5
U2C A14G U28A	0.534
U2C A15G C61U	≤ 0.5
U2C A15G G38C U64A G68A A69C	≤ 0.5
U2C A15U	0.653
U2C A20C C27U	0.838
U2C A20G A42U	0.642
U2C A20G U47A U53A C62U C66U	≤ 0.5
U2C A20U A40U	0.52
